Results from paper PMC11588046 (Proceedings of the National Academy of Sciences of the …, 2024).
Changes are numbered by the printed parent chain. ≈ marks a conversion by molar mass, not a printed value.

target: T1, WT ALK2 (Homo sapiens, UniProt Q04771); assay: not given; type: cell-based; conditions: read-out: ALK2 IC50; NanoBRET, HEK293 cells
T1 sequence (Q04771 21-509): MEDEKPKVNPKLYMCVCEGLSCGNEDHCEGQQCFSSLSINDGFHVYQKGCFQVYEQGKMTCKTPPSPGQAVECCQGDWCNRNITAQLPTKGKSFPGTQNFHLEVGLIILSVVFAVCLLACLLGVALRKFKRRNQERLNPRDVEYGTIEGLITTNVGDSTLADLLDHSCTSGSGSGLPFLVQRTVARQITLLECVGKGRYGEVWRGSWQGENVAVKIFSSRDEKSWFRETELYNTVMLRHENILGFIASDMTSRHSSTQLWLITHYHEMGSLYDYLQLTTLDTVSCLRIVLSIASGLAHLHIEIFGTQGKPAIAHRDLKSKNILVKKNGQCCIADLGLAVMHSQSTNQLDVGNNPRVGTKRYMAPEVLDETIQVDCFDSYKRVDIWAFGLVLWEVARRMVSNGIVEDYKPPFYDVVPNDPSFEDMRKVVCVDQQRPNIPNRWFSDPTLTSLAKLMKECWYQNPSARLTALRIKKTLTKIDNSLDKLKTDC

Compound | IC50 [nM]
COc1cc(-c2nc3ccc(C(=O)NCCCN4CCN(c5ccccc5)CC4)cc3n2C2CCC2)cc(OC)c1OC [CDD-2315] | 570
CNC(=O)[C@H]1C[C@H](n2c(-c3ccc(OC)c(OC)c3)nc3ccc(C(=O)NCCCN4CCN(c5cccc(C)c5C)CC4)cc32)C1 [CDD-2421] | 1240
CNC(=O)[C@H]1C[C@H](n2c(-c3cc(OC)c(OC)c(OC)c3)nc3ccc(C(=O)NCCCN(C)C)cc32)C1 [CDD-2281] | > 30000
CNC(=O)[C@H]1C[C@H](n2c(-c3cc(F)cc(OC)c3)nc3ccc(C(=O)NCCCN4CCN(c5ccccc5)CC4)cc32)C1 [CDD-2340] | 5300
COc1cc(-c2nc3ccc(C(=O)NCC4(O)CCN(Cc5ccccc5)CC4)cc3n2C2CCC2)cc(OC)c1OC [CDD-2795] | 390

target: T2, mutant ALK2 (R206H) (Homo sapiens, UniProt Q04771, R206H); assay: not given; type: cell-based; conditions: read-out: ALK2 (R206H) IC50; NanoBRET, HEK293 cells
T2 sequence (Q04771 21-509 R206H): T1 sequence (Q04771 21-509) with R186H

Compound | IC50 [nM]
COc1cc(-c2nc3ccc(C(=O)NCCCN4CCN(c5ccccc5)CC4)cc3n2C2CCC2)cc(OC)c1OC [CDD-2315] | 1230
CNC(=O)[C@H]1C[C@H](n2c(-c3ccc(OC)c(OC)c3)nc3ccc(C(=O)NCCCN4CCN(c5cccc(C)c5C)CC4)cc32)C1 [CDD-2421] | 2400
CNC(=O)[C@H]1C[C@H](n2c(-c3cc(OC)c(OC)c(OC)c3)nc3ccc(C(=O)NCCCN(C)C)cc32)C1 [CDD-2281] | > 30000
CNC(=O)[C@H]1C[C@H](n2c(-c3cc(F)cc(OC)c3)nc3ccc(C(=O)NCCCN4CCN(c5ccccc5)CC4)cc32)C1 [CDD-2340] | 9250
COc1cc(-c2nc3ccc(C(=O)NCC4(O)CCN(Cc5ccccc5)CC4)cc3n2C2CCC2)cc(OC)c1OC [CDD-2795] | 460

target: WT ALK1 (Homo sapiens, UniProt P37023); assay: NanoBRET TE intracellular kinase assay; type: cell-based; conditions: read-out: ALK1 IC50, HEK293 cells
Sequence (P37023 22-503): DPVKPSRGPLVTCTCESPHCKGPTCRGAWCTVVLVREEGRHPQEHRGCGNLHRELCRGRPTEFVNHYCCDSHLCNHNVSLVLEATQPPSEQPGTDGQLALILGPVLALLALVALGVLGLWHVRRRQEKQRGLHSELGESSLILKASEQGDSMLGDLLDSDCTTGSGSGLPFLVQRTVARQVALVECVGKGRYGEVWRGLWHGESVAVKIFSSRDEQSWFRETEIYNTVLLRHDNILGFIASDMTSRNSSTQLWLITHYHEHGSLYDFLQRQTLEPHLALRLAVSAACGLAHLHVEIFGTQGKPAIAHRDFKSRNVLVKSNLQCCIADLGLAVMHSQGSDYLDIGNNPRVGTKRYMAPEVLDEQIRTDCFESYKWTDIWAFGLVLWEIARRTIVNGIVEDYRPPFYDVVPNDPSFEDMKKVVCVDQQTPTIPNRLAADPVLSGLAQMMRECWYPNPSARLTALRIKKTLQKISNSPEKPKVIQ

Compound | IC50 [µM]
COc1cc(-c2nc3ccc(C(=O)NCCCN4CCN(c5ccccc5)CC4)cc3n2C2CCC2)cc(OC)c1OC [CDD-2315] | > 30
CNC(=O)[C@H]1C[C@H](n2c(-c3ccc(OC)c(OC)c3)nc3ccc(C(=O)NCCCN4CCN(c5cccc(C)c5C)CC4)cc32)C1 [CDD-2421] | > 30
CNC(=O)[C@H]1C[C@H](n2c(-c3cc(OC)c(OC)c(OC)c3)nc3ccc(C(=O)NCCCN(C)C)cc32)C1 [CDD-2281] | > 30
CNC(=O)[C@H]1C[C@H](n2c(-c3cc(F)cc(OC)c3)nc3ccc(C(=O)NCCCN4CCN(c5ccccc5)CC4)cc32)C1 [CDD-2340] | > 30
COc1cc(-c2nc3ccc(C(=O)NCC4(O)CCN(Cc5ccccc5)CC4)cc3n2C2CCC2)cc(OC)c1OC [CDD-2795] | 8.55

tested on: not listed separately; assay: Metabolic stability in mouse liver microsomes; type: in vitro ADME; conditions: not given

Compound | MLM t1/2 [min]
CNC(=O)[C@H]1C[C@H](n2c(-c3cc(OC)c(OC)c(OC)c3)nc3ccc(C(=O)NCCCN(C)C)cc32)C1 [CDD-2281] | 804

same assay, conditions: U, extremely unstable

Compound | MLM t1/2 [min]
COc1cc(-c2nc3ccc(C(=O)NCCCN4CCN(c5ccccc5)CC4)cc3n2C2CCC2)cc(OC)c1OC [CDD-2315] | 6.3
CNC(=O)[C@H]1C[C@H](n2c(-c3ccc(OC)c(OC)c3)nc3ccc(C(=O)NCCCN4CCN(c5cccc(C)c5C)CC4)cc32)C1 [CDD-2421] | 3.7
CNC(=O)[C@H]1C[C@H](n2c(-c3cc(OC)c(OC)c(OC)c3)nc3ccc(C(=O)NCCCN(C)C)cc32)C1 [CDD-2281] | 807
CNC(=O)[C@H]1C[C@H](n2c(-c3cc(F)cc(OC)c3)nc3ccc(C(=O)NCCCN4CCN(c5ccccc5)CC4)cc32)C1 [CDD-2340] | 7.1
COc1cc(-c2nc3ccc(C(=O)NCC4(O)CCN(Cc5ccccc5)CC4)cc3n2C2CCC2)cc(OC)c1OC [CDD-2795] | 2.9

tested on: not listed separately; assay: Metabolic stability in human liver microsomes; type: in vitro ADME; conditions: not given

Compound | HLM t1/2 [min]
CNC(=O)[C@H]1C[C@H](n2c(-c3cc(OC)c(OC)c(OC)c3)nc3ccc(C(=O)NCCCN(C)C)cc32)C1 [CDD-2281] | 768

same assay, conditions: U, extremely unstable

Compound | HLM t1/2 [min]
COc1cc(-c2nc3ccc(C(=O)NCCCN4CCN(c5ccccc5)CC4)cc3n2C2CCC2)cc(OC)c1OC [CDD-2315] | 7.8
CNC(=O)[C@H]1C[C@H](n2c(-c3ccc(OC)c(OC)c3)nc3ccc(C(=O)NCCCN4CCN(c5cccc(C)c5C)CC4)cc32)C1 [CDD-2421] | 6.0
CNC(=O)[C@H]1C[C@H](n2c(-c3cc(OC)c(OC)c(OC)c3)nc3ccc(C(=O)NCCCN(C)C)cc32)C1 [CDD-2281] | 769
CNC(=O)[C@H]1C[C@H](n2c(-c3cc(F)cc(OC)c3)nc3ccc(C(=O)NCCCN4CCN(c5ccccc5)CC4)cc32)C1 [CDD-2340] | 24.4
COc1cc(-c2nc3ccc(C(=O)NCC4(O)CCN(Cc5ccccc5)CC4)cc3n2C2CCC2)cc(OC)c1OC [CDD-2795] | 17.0

tested on: not listed separately; assay: Dynamic solubility assay; type: physicochemical; conditions: not given

Compound | Solubility [µM]
COc1cc(-c2nc3ccc(C(=O)NCCCN4CCN(c5ccccc5)CC4)cc3n2C2CCC2)cc(OC)c1OC [CDD-2315] | 63.5 (≈ 37.1 µg/mL)
CNC(=O)[C@H]1C[C@H](n2c(-c3ccc(OC)c(OC)c3)nc3ccc(C(=O)NCCCN4CCN(c5cccc(C)c5C)CC4)cc32)C1 [CDD-2421] | 44.8 (≈ 28.6 µg/mL)
CNC(=O)[C@H]1C[C@H](n2c(-c3cc(OC)c(OC)c(OC)c3)nc3ccc(C(=O)NCCCN(C)C)cc32)C1 [CDD-2281] | 199.6 (≈ 105 µg/mL)
CNC(=O)[C@H]1C[C@H](n2c(-c3cc(F)cc(OC)c3)nc3ccc(C(=O)NCCCN4CCN(c5ccccc5)CC4)cc32)C1 [CDD-2340] | 121.8 (≈ 72.9 µg/mL)
COc1cc(-c2nc3ccc(C(=O)NCC4(O)CCN(Cc5ccccc5)CC4)cc3n2C2CCC2)cc(OC)c1OC [CDD-2795] | 141.5 (≈ 82.7 µg/mL)

tested on: 293 T-BRE-Luc cells; assay: BMP-induced luciferase activity in 293 T-BRE-Luc reporter cells; type: cell-based; conditions: read-out: IC50 of BMP2-induced luciferase activity; 5 ng/mL BMP2, 6 h
Procedure, shortened: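 293T cells stably carrying a BMP-responsive element–luciferase reporter, about 20,000 per well, attached overnight. Pretreated 30 min with DMSO vehicle or test compound (0.04, 0.2, 1, 5, 25 μM) in phenol-red-free DMEM with 2 mM glutamine and 2% heat-inactivated FBS. Then stimulated 6 h with BMP2 (5 ng/mL), BMP6 (500 ng/mL) or BMP7 (500 ng/mL). BrightGLO luminescence normalized to ligand-only samples; dose-response curves fitted.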

Compound | IC50 [nM]
COc1cc(-c2nc3ccc(C(=O)NCCCN4CCN(c5ccccc5)CC4)cc3n2C2CCC2)cc(OC)c1OC [CDD-2315] | 1490

same assay, conditions: read-out: IC50 of BMP6-induced luciferase activity; 500 ng/mL BMP6, 6 h

Compound | IC50 [nM]
COc1cc(-c2nc3ccc(C(=O)NCCCN4CCN(c5ccccc5)CC4)cc3n2C2CCC2)cc(OC)c1OC [CDD-2315] | 1460

same assay, conditions: read-out: IC50 of BMP7-induced luciferase activity; 500 ng/mL BMP7, 6 h

Compound | IC50 [nM]
COc1cc(-c2nc3ccc(C(=O)NCCCN4CCN(c5ccccc5)CC4)cc3n2C2CCC2)cc(OC)c1OC [CDD-2315] | 980

tested on: FOP fibroblasts (GM00513); assay: pSMAD Western blot in primary FOP fibroblasts; type: cell-based, human; conditions: FOP cells, 5 ng/mL BMP2, inhibitor 1, 5 or 25 µM (LDN 1 µM)
Procedure, shortened: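 Primary fibroblasts from a patient with FOP (GM00513) were pretreated for 30 min with test compound (1, 5 or 25 µM) or a reference inhibitor (1 µM). Cells then received vehicle (DMSO), 200 ng/mL activin A or 5 ng/mL BMP2 for 45 min, with inhibitor present. Lysates were Western blotted for pSMAD1/5, total SMAD1, total SMAD5 and GAPDH (loading control). For activin A, pSMAD2/3 was also blotted.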

Compound | BMP2-induced pSMAD1/5 activation
c1ccc2c(-c3cnn4cc(-c5ccc(N6CCNCC6)cc5)cnc34)ccnc2c1 [LDN-193189, reference compound] | effectively suppressed pSMAD1/5 activation
CNC(=O)[C@H]1C[C@H](n2c(-c3cc(F)cc(OC)c3)nc3ccc(C(=O)NCCCN4CCN(c5ccccc5)CC4)cc32)C1 [CDD-2340] | only the highest concentration (25 µM) was sufficient to significantly reduce pSMAD1/5 activation

same assay, conditions: FOP cells, 200 ng/mL activin A, inhibitor 1, 5 or 25 µM (LDN 1 µM)

Compound | activin A-induced phosphorylation of SMAD1/5
COc1cc(-c2nc3ccc(C(=O)NCCCN4CCN(c5ccccc5)CC4)cc3n2C2CCC2)cc(OC)c1OC [CDD-2315] | significantly inhibit the activin A-induced phosphorylation of SMAD1/5 starting at the 1 µM concentration
c1ccc2c(-c3cnn4cc(-c5ccc(N6CCNCC6)cc5)cnc34)ccnc2c1 [LDN-193189, reference compound] | effectively suppressed pSMAD1/5 activation
CNC(=O)[C@H]1C[C@H](n2c(-c3cc(F)cc(OC)c3)nc3ccc(C(=O)NCCCN4CCN(c5ccccc5)CC4)cc32)C1 [CDD-2340] | significantly inhibit the activin A-induced phosphorylation of SMAD1/5 starting at the 1 µM concentration

tested on: WT fibroblasts (GM01652); assay: pSMAD1/5 Western blot in primary WT fibroblasts; type: cell-based, human; conditions: 5 ng/mL BMP2, inhibitor 1, 5 or 25 µM (LDN 1 µM)

Compound | BMP2-induced pSMAD1/5 activation
COc1cc(-c2nc3ccc(C(=O)NCCCN4CCN(c5ccccc5)CC4)cc3n2C2CCC2)cc(OC)c1OC [CDD-2315] | significantly reduced pSMAD1/5 at all the concentrations tested
c1ccc2c(-c3cnn4cc(-c5ccc(N6CCNCC6)cc5)cnc34)ccnc2c1 [LDN-193189, reference compound] | effectively suppressed pSMAD1/5 activation
CNC(=O)[C@H]1C[C@H](n2c(-c3cc(F)cc(OC)c3)nc3ccc(C(=O)NCCCN4CCN(c5ccccc5)CC4)cc32)C1 [CDD-2340] | potently reduced BMP2-induced pSMAD1/5 activation in the WT fibroblasts at 5 and 25 µM
